Results from ChEMBL document CHEMBL1126878, “4,5-Dihydro-1-phenyl-1H-2,4-benzodiazepines: novel antiarrhythmic agents” (J Med Chem, 1993).

Columns and labels:
Felis catus [1] = experiment: Ventricular fribrillation threshold (VFT) after iv administration to anesthetized, acutely infarcted cats at 5 mg/kg; type: functional, Heart
Procedure, shortened: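 Anesthetized cats received a slow iv bolus of test agent, followed 10 min later by single-stage LAD occlusion. Before dosing, VFT was measured three times about 15 min apart as baseline, raising the stimulating current until fibrillation was induced. After occlusion, pacing was repeated every 15 min for 2 h, then every 30 min, to 5 h. The value is the mean maximum VFT change (mamps) over 5 h.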

Felis catus [2] = experiment: Effective refractory period (ERP) after iv administration to anesthetized, acutely infarcted cats at x mg/kg; type: functional
Procedure, shortened: (§1)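 Anesthetized cats given a slow iv bolus, with single-stage LAD occlusion 10 min later. Stimulating current raised until fibrillation; three baseline sequences about 15 min apart. Pacing repeated every 15 min for 2 h after occlusion, then every 30 min, for 5 h in total. Values are the mean maximum change over 5 h in VFT (mamps) or ERP (ms); cardioversion at 14–50 J.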

Canis familiaris = experiment: Minimal effective dose that resulted in significant reduction in PVC frequency in conscious dogs by po administration after 24 hours of coronary artery ligation; type: functional; details: Canis lupus familiaris, read-out: MED
Procedure, shortened: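 Dogs (8.0–19.1 kg) underwent LAD occlusion under halothane anesthesia with Holter electrodes. 24 h after occlusion, animals with PVCs exceeding 50% of heart rate were dosed orally by gavage with agent in water (n = 4 per group). Holter recorded 1 h before and 12–24 h after dosing.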

Cavia porcellus [3] = experiment: Effective dose in vivo for cardiac refractoriness (ERP) using paced guinea pig model; type: functional
Procedure, shortened: (§2)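 Guinea pig paced in vivo model. Hemodynamics recorded in normal sinus rhythm; ERP measured during brief pacing at baseline and 10 min after dosing. Bolus of 1 mL/kg via left ventricular catheter for doses <10 mg/kg; higher doses infused over 1 min. Cumulative dosing every 15 min up to the maximally tolerated dose (dP/dt reduced >50%). ED20 (ERP +20 ms) and dP/dt20 (20% drop in LV pressure-rise rate) derived by linear regression of individual dose-response curves.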

Cavia porcellus [4] = experiment: Minimal effective dose that resulted in significant delay in the onset of arrhythmias in guinea pig with iv administration of aconitine hydrochloride; type: functional; details: read-out: MED
Procedure, shortened: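 Guinea pigs (n = 6 per dose, parallel groups) received agent or saline iv (1 mL/kg) 10 min before a lethal aconitine hydrochloride challenge (34 μg/kg iv). Times to first PVC, sustained VT and VF (>15 s) were recorded and compared with concurrent controls by one-way ANOVA. MED taken from an ascending semilogarithmic dose escalation as the dose giving significant delay in arrhythmia onset.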

Cavia porcellus [5] = experiment: In vivo index of cardiac contractility using paced guinea pig model; type: functional; procedure, shortened: as §2
[6] = biological target: Sodium channel protein type 5 subunit alpha (cardiac sodium channel) (Rattus norvegicus, UniProt P15389); experiment: in vitro; details: sodium channel from cardiac myocytes, probe [3H]batrachotoxin ([3H]BTX)
Sodium channel protein type 5 subunit alpha (cardiac sodium channel), sequence (P15389 whole entry): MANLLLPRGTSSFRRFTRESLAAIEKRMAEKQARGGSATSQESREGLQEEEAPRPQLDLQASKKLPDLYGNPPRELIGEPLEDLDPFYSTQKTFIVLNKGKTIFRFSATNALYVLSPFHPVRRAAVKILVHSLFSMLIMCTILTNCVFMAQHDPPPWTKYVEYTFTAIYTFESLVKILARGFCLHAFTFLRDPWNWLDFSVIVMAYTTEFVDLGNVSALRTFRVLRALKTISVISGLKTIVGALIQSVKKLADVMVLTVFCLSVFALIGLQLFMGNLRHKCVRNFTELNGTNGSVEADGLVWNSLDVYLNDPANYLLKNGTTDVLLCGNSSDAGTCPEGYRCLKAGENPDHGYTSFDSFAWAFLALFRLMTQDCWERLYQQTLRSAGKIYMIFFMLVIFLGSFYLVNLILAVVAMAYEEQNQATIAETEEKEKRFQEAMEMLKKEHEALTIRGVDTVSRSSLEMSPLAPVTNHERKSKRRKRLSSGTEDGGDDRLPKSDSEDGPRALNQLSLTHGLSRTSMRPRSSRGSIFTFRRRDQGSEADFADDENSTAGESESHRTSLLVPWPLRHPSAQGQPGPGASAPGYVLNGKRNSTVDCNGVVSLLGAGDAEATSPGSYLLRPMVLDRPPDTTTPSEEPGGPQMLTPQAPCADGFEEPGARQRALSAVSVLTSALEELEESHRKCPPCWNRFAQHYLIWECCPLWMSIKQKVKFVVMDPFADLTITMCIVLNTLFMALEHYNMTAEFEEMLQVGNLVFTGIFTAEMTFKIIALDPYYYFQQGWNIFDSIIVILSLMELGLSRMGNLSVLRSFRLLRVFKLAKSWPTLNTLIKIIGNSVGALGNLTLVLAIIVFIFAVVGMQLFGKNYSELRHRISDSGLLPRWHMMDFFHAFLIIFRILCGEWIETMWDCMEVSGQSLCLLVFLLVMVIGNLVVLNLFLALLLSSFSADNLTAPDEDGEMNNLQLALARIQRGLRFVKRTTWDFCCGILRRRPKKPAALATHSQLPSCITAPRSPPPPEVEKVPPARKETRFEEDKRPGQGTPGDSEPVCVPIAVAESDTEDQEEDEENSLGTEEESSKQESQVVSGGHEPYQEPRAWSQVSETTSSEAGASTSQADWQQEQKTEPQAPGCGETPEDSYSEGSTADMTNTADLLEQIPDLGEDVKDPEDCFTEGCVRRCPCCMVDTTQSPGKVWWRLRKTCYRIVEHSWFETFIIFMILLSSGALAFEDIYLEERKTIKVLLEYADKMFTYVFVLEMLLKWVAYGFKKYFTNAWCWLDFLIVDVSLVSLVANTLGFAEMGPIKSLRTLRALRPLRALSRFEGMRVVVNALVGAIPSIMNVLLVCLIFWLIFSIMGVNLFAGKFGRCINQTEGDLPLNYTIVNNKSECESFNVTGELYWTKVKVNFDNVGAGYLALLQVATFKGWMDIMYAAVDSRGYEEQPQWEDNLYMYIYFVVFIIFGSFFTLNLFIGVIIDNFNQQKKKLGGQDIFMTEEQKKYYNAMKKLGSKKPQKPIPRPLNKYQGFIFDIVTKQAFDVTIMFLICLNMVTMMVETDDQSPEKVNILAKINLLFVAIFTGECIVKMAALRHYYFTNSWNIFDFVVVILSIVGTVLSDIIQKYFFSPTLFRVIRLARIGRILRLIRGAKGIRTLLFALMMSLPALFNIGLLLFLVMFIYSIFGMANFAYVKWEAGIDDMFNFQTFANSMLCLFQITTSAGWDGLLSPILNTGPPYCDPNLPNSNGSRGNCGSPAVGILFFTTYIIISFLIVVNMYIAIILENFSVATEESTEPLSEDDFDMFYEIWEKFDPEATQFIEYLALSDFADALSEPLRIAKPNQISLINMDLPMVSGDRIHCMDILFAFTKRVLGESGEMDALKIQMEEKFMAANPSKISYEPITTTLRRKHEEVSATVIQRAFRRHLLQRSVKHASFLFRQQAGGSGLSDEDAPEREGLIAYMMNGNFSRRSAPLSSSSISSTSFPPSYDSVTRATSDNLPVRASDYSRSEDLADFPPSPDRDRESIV

Felis catus [7] = experiment: Ventricular fribrillation threshold (VFT) after iv administration to anesthetized, acutely infarcted cats at 0.3 mg/kg; type: functional, Heart; procedure, shortened: as §1
Felis catus [8] = experiment: Effective refractory period (ERP) after iv administration to anesthetized, acutely infarcted cats at 0.3 mg/kg; type: functional; procedure, shortened: as §1
Felis catus [9] = experiment: Ventricular fribrillation threshold (VFT) after iv administration to anesthetized, acutely infarcted cats at 3 mg/kg; type: functional, Heart; procedure, shortened: as §1
Felis catus [10] = experiment: Effective refractory period (ERP) after iv administration to anesthetized, acutely infarcted cats at 3 mg/kg; type: functional; procedure, shortened: as §1
Felis catus [11] = experiment: Ventricular fribrillation threshold (VFT) after iv administration to anesthetized, acutely infarcted cats at 1 mg/kg; type: functional, Heart; procedure, shortened: as §1
Felis catus [12] = experiment: Effective refractory period (ERP) after iv administration to anesthetized, acutely infarcted cats at 1 mg/kg; type: functional; procedure, shortened: as §1
Felis catus [13] = experiment: Ventricular fribrillation threshold (VFT) after iv administration to anesthetized, acutely infarcted cats at 0.03 mg/kg; type: functional, Heart; procedure, shortened: as §1
Felis catus [14] = experiment: Effective refractory period (ERP) after iv administration to anesthetized, acutely infarcted cats at 0.03 mg/kg; type: functional; procedure, shortened: as §1

Row | Compound | VFT (Felis catus [1]) [mA] | ERP (Felis catus [2]) [ms] | minimal effective dose (Canis familiaris) [mg/kg] | ED20 (Cavia porcellus [3]) [mg/kg] | minimal effective dose (Cavia porcellus [4]) [mg/kg] | dP/dt20 (Cavia porcellus [5]) [mg/kg] | inhibition at 10 µM [6] [%] | VFT (Felis catus [7]) [mA] | ERP (Felis catus [8]) [ms] | VFT (Felis catus [9]) [mA] | ERP (Felis catus [10]) [ms] | VFT (Felis catus [11]) [mA] | ERP (Felis catus [12]) [ms] | VFT (Felis catus [13]) [mA] | ERP (Felis catus [14]) [ms]
1 | CC(C)N(CCC(C(N)=O)(c1ccccc1)c1ccccn1)C(C)C (centres undefined) [DISOPYRAMIDE] | 73 | 26 | 40 | 0.2 | 1 | 0.03 | 17 |  |  |  |  |  |  |  | 
2 | CCC1=N[C@H](c2ccccc2)c2ccccc2CN1C.Cl |  |  | 10 | 0.3 | 3 | 0.3 | 42 | 63 | 16 |  |  |  |  |  | 
3 | CCC1=NC(C)(c2ccccc2)c2ccccc2CN1C.O=C(O)/C=C/C(=O)O (centres undefined) |  | 78 | 10 | 0.7 | < 3 | 1.2 | 60 |  |  | 81 |  |  |  |  | 
4 | O=C(NCC1CCCCN1)c1cc(OCC(F)(F)F)ccc1OCC(F)(F)F (centres undefined) [FLECAINIDE] |  |  | 10 | 12.8 | 3 | 1.8 | 74 |  |  | 30 | 5 |  |  |  | 
5 | CN1Cc2ccccc2[C@H](c2ccccc2)N=C1CCc1ccccc1.Cl |  |  | 10 | 0.02 | 0.1 | 0.02 |  |  |  |  |  | 82 | 21 |  | 
6 | CN1Cc2ccccc2C(c2ccccc2)N=C1CCc1ccccc1.Cl (centres undefined) |  |  | 3 | 0.04 | < 3 | 0.02 |  |  |  |  |  | 95 | 61 |  | 
7 | CN(CCOc1ccc(NS(C)(=O)=O)cc1)CCc1ccc(NS(C)(=O)=O)cc1 [DOFETILIDE] |  |  |  |  |  |  |  |  |  |  |  |  |  | 43 | 85
8 | CCC1=NC(c2ccccc2)c2ccccc2CN1C.Cl (centres undefined) |  |  | 10 | 0.6 | 3 | 0.8 | 50 |  |  |  |  | 84 | 13 |  | 
